Results from different studies.
Compare with care: the assays were run in different laboratories.
Cell line: MM1.S
Read-out: cell growth or viability

C=CC(=O)N1CCC[C@@H](n2nc(-c3ccc(Oc4ccccc4)cc3)c3c(N)ncnc32)C1 — GI50 (48 h): 7560 nM
N[C@@H]1CCCN(c2c(/C=C3\SC(=O)NC3=O)cccc2-c2ccccc2)C1 — GI50 (thymidine uptake; 72 h): 711 nM
CCS(=O)(=O)Nc1ccc(Oc2ccc(Cl)cc2)c(-c2cn(C)c(=O)c3ccccc23)c1 — IC50 (resazurin; 72 h): 3.5 nM
CC(C)C[C@H](NC(=O)[C@H](Cc1ccccc1)NC(=O)c1cnccn1)B(O)O — EC50 (ATP luminescence): 1.5 nM
CON(C)C(=O)N1N=C(c2cc(F)ccc2F)S[C@@]1(CCCN)c1ccccc1 — IC50 (ATP luminescence; 72 h): 4.9 nM
CC(C)C[C@H](NC(=O)[C@H](Cc1ccccc1)NC(=O)c1cnccn1)B(O)O — IC50 (ATP luminescence; 48 h): 15 nM
O=C(C[C@@H](C(F)F)n1ccc(F)n1)N1CCC(O)(Cn2cnc3c(cnn3-c3ccc(F)cc3)c2=O)CC1 — IC50 (ATP luminescence; 5 days): 33 nM
CCOC(=O)C1=C(C)NC(=S)NC1c1cccc(O)c1 (centres unmarked) — IC50 (ATP luminescence; 72 h): 144000 nM
